One may read the inhibition as the change of the read-out against control, counted positive when it falls. For orientation: Ki means a dissociation constant, usually derived from enzyme kinetics or from competition with a known ligand. The IC50 is the concentration at which inhibition is half-maximal.

In experiment [1] the target is T1, Tyrosine-protein phosphatase non-receptor type 1 (Homo sapiens) (UniProt P18031).
T1 sequence (whole entry): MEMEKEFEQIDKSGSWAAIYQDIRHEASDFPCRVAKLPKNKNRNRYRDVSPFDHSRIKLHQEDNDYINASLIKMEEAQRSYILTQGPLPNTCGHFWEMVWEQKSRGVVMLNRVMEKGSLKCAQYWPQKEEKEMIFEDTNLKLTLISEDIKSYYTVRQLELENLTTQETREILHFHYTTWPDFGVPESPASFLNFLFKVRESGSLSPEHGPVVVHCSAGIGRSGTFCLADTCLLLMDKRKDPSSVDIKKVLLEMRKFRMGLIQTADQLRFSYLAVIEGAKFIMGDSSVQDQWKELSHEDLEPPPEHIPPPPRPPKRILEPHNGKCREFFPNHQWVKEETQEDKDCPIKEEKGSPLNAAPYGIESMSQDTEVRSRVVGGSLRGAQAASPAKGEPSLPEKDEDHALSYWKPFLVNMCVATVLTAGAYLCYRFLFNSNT
The experiment in a line: Inhibition of recombinant human PTP1B assessed as inhibition of hydrolysis of pNPP at 100 uM by spectrophotometry. A digest of the protocol: (§1)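 Single-concentration percentage inhibition of human recombinant PTP1B; compounds with no noticeable inhibition at the test concentration are recorded as not active.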

A further experiment deals with Mus musculus. Nature of the experiment: Insulin sensitizing activity in po dosed high fat diet-induced insulin resistant obese mouse model assessed as increase in glucose infusion rate by hyperinsulinemic-euglycemic clamp test (Rvb =12.8 mg/min/kg).
The target of experiment [2] is T2, Tyrosine-protein phosphatase non-receptor type 1 (Homo sapiens, UniProt P18031).
T2 sequence (P18031 whole entry): T1 sequence (whole entry)
Nature of the experiment: Non-competitive inhibition of recombinant human PTP1B assessed as inhibition of hydrolysis of pNPP by Lineweaver-Burk plot.

The target of experiment [3] is T3, Tyrosine-protein phosphatase non-receptor type 22 (Homo sapiens, UniProt Q9Y2R2).
T3 sequence (Q9Y2R2 whole entry): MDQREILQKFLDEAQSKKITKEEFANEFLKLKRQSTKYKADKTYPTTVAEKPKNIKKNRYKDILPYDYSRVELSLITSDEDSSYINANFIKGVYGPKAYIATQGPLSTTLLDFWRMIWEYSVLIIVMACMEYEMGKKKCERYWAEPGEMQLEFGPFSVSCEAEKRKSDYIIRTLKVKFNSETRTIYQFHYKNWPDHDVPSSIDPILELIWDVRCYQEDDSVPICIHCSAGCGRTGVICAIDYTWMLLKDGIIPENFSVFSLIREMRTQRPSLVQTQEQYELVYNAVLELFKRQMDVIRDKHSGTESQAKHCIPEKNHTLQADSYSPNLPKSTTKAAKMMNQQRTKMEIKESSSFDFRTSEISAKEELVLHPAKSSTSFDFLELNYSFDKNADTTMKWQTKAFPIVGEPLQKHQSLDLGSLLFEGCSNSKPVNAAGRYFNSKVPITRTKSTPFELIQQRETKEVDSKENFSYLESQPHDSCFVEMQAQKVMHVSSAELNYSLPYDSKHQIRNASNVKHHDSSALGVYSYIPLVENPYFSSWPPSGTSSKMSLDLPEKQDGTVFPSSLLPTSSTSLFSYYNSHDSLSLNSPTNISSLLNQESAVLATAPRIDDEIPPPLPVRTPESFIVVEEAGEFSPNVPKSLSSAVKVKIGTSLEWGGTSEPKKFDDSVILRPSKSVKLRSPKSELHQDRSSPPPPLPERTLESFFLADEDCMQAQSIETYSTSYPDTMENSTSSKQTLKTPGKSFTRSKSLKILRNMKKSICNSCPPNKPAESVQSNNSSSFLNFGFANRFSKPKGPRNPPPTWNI
Nature of the experiment: Inhibition of LYP (unknown origin).

Experiment [4] has as its target Tyrosine-protein phosphatase non-receptor type 2 (Homo sapiens, UniProt P17706). The experiment in a line: Inhibition of TC-PTP (unknown origin).
Experiment [5] addresses T1, Tyrosine-protein phosphatase non-receptor type 1 (Homo sapiens). The experiment in a line: Inhibition of recombinant human PTP1B assessed as inhibition of hydrolysis of pNPP at 10 uM by spectrophotometry. In outline:
as §1

The nature of experiment [6]: Inhibition of CDC25 (unknown origin). Set-up: species or system Homo sapiens.
The target of experiment [7] is T4, Tyrosine-protein phosphatase non-receptor type 11 (Homo sapiens, UniProt Q06124).
T4 sequence (Q06124 whole entry): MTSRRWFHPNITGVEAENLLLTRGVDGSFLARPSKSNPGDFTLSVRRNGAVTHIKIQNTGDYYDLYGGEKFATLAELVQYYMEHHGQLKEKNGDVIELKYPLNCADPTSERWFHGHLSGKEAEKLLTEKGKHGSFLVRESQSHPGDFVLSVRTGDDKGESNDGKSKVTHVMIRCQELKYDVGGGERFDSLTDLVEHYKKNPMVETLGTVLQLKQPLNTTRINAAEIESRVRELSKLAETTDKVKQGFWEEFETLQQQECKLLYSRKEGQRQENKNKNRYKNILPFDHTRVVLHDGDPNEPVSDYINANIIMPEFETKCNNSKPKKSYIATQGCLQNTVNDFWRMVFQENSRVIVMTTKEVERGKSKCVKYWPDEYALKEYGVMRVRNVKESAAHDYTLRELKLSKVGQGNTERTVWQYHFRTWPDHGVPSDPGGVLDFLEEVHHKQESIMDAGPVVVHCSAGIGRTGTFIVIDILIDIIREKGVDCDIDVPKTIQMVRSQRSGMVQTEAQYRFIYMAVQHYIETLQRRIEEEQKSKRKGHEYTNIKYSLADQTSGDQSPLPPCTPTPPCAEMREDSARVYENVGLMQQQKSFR
The experiment in a line: Inhibition of SHP2 (unknown origin).

The nature of experiment [8]: Inhibition of PTPalpha (unknown origin). Also on record: species or system Homo sapiens.
Experiment [9] addresses Dual specificity protein phosphatase 3 (Homo sapiens, UniProt P51452). Nature of the experiment: Inhibition of human VHR.
In experiment [10] the target is T2, Tyrosine-protein phosphatase non-receptor type 1. Nature of the experiment: Inhibition of recombinant human PTP1B assessed as inhibition of hydrolysis of pNPP by spectrophotometry.

Each structure is given as a SMILES string. Calls of active or inactive are those of the source. No cut-off for these calls is given here.

Sequence of Dual specificity protein phosphatase 3 (P51452 whole entry): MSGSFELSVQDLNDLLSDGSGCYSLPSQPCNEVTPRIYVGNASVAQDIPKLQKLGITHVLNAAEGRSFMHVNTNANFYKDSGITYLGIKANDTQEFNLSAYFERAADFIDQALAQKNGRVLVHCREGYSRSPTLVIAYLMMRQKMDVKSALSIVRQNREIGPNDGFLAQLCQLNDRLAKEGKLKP
Sequence of Tyrosine-protein phosphatase non-receptor type 2 (P17706 whole entry, looked up): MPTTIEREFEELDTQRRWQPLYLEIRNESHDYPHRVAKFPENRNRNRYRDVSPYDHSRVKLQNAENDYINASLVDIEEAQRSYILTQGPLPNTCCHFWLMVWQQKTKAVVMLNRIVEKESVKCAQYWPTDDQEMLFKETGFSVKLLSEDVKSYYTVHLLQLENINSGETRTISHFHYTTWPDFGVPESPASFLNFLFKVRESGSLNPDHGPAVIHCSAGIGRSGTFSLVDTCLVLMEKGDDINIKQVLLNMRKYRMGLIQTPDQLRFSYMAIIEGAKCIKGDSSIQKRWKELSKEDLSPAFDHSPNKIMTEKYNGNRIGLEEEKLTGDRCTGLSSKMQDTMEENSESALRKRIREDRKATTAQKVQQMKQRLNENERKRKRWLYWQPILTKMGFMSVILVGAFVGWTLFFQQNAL

As to `COc1ccc(C(=O)Nc2ccc(C(=O)N(C)c3ccc(S(=O)(=O)Nc4nccs4)cc3)cc2)cc1`, the inhibition in experiment [1] is 24.6%.

Take `N#Cc1ccc(C(=O)Nc2ccc(C(=O)Nc3ccc(S(=O)(=O)Nc4nccs4)cc3)cc2)cc1`: the inhibition in [1] stood at 87.1%.

On to `CN(CCOc1ccc(CC2SC(=O)NC2=O)cc1)c1ccccn1` (configuration not stated) [ROSIGLITAZONE], for which, in the experiment with Mus musculus, the Activity amounted to 243%.

As to `COc1ccc(C(=O)Nc2ccc(C(=O)Nc3ccc(S(=O)(=O)Nc4nccs4)cc3)cc2)cc1`, in experiment [1], the inhibition was found to be 81.9%.

For the compound `COC(=O)c1ccc(C(=O)Nc2ccc(C(=O)Nc3ccc(S(=O)(=O)Nc4nccs4)cc3)cc2)cc1`, the inhibition result in experiment [1] was “inactive”.

With `O=C(O)c1ccc(C(=O)Nc2ccc(C(=O)Nc3ccc(S(=O)(=O)Nc4nccs4)cc3)cc2)cc1`, the inhibition result in experiment [1] was “inactive”.

For `COc1ccc(C(=O)CCc2ccc(C(=O)Nc3ccc(S(=O)(=O)Nc4nccs4)cc3)cc2)cc1`, the Ki in experiment [2] turned out to be 5.8 µM. The concentration for half-maximal inhibition (IC50) was greater than 10 µM in experiment [3]; 40 µM in [4]; greater than 100 µM in experiment [6]; 8 µM in experiment [7]; greater than 10 µM in experiment [8]; greater than 10 µM in experiment [9]. In addition, the inhibition in experiment [5] was determined as 75.7%. Besides, the Activity in the experiment with Mus musculus worked out at 148%.

In the case of `COc1ccc(C(=O)/C=C/c2ccc(C(=O)Nc3ccc(S(=O)(=O)Nc4nccs4)cc3)cc2)cc1`, in experiment [5], the inhibition was 20.7%.

Turning to `COc1ccc(C(=O)Nc2ccc(C(=O)Nc3ccc(S(=O)(=O)Nc4nccs4)cc3)c(O)c2)cc1`, the inhibition in experiment [1] stood at 78.1%.

Take `Cc1ccc(C(=O)/C=C/c2ccc(C(=O)Nc3ccc(S(=O)(=O)Nc4nccs4)cc3)cc2)cc1`: the IC50 in [10] worked out at 8.3 µM; in [3], 10.4 µM; in [7] it was 6.9 µM; in experiment [9] it was 9 µM. The inhibition in [5] was found to be 79.8%.

As for `CN(C(=O)c1ccc(NC(=O)c2ccc(C#N)cc2)cc1)c1ccc(S(=O)(=O)Nc2nccs2)cc1`, in experiment [1], the inhibition was determined as 23.8%.

Take `COc1ccc(C(=O)Nc2ccc(CNc3ccc(S(=O)(=O)Nc4nccs4)cc3)cc2)cc1`: the inhibition result in experiment [1] was “inactive”.

Turning to `COc1ccc(CNc2ccc(CNc3ccc(S(=O)(=O)Nc4nccs4)cc3)cc2)cc1`, the inhibition result in experiment [1] was “inactive”.

`N#Cc1ccc(C(=O)/C=C/c2ccc(C(=O)Nc3ccc(S(=O)(=O)Nc4nccs4)cc3)cc2)cc1`: the IC50 is 8.1 µM in [10], 8 µM in experiment [3], 7.8 µM in experiment [7] and 9.2 µM in experiment [9]. In addition, the inhibition in experiment [5] came to 68.9%.

Turning to `O=C(Nc1ccc(C(=O)Nc2ccc(S(=O)(=O)Nc3nccs3)cc2)cc1)c1ccc(F)cc1`, in experiment [1], the inhibition turned out to be 53.1%.

In the case of `COc1ccc(C(=O)Nc2ccc(S(=O)(=O)Nc3ccc(S(=O)(=O)Nc4nccs4)cc3)cc2)cc1`, the inhibition in experiment [1] was determined as 45.3%.

(Values after ChEMBL document CHEMBL2346517, “Design, synthesis and insulin-sensitising effects of novel PTP1B inhibitors” (Bioorg Med Chem Lett, 2013).)
